Lung fibro prol = blocks proliferation of human lung fibroblasts; 1.1% of 85,000 active; viability, % at 10 µM; LL 47 human lung fibroblast viability, ATP luminescence; hits give low values;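 active = viability at or below 50% in the single dose screen; inactive = viability above 50%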;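 also: compound exposure lasted 72 h before the ATP readout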
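Test system: LL 47 human lung fibroblasts; Quantity: 1,150 cells/well; Buffer or medium: IMEM plus 15% FBS; Dosing: tenfold compound dosing solution, DMSO at 0.1%; Timing: overnight cell rest, 72 h compound treatment at 37 °C; Detection: ATP-based CellTiter-Glo luminescent readout; Read-out basis: viability percentage against median untreated-cell control; Controls: cell-only wells, no compound.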
HUVEC prolif 384 = inhibitors of human endothelial cell proliferation | AID 648 | HUVEC proliferation, CellTiter-Glo luminescence, 72 h; hits give low values | 1.1% of 86,000 active | viability, % at 10 µM (by protocol);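 active = viability at or below 30%; inactive = viability above 30%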
H69AR inhibit = blocks growth of human H69AR lung tumor cells. viability, % at 10 µM. 6% of 85,000 active. H69AR lung tumor viability, ATP luminescence, 72 h; hits give low values;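 active = viability at or below 40%; inactive = viability above 40%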;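 also: multidrug resistant small cell line overexpressing MRP-1 efflux transporter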
HCT116 bCat-KO = beta-catenin-lacking colon tumor cell growth suppression; HCT116 beta-catenin knockout viability, CellTiter-Glo, 60 h; hits give low values; viability, % at 10 µM; 1.5% of 140,000 active;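 active = viability at or under a set limit, the compound median less 4 SD, cut at about 6% in these data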
HCT116 PTEN-null = suppresses growth of cells with PTEN deletion; HCT116 PTEN-null viability, CellTiter-Glo, 60 h; hits give low values; viability, % at 10 µM; 1.2% of 140,000 active;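 active = viability at or below a set limit, 4 SD under the median of all tested compounds, cut at about 3.7% in these data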;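 also: PTEN knockout HCT116 line with beta catenin targeted HCT116 as companion control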
Each line names hits and unclear results; the compound was inactive in the other large screens. The sample as a whole holds a higher share of hits than the screen did.

N=C1C(c2nc3ccccc3[nH]2)=C(O)CN1c1ccccc1	H69AR inhibit 32
Cc1ccc2[nH]c(-c3ccccc3)cc(=O)c2c1	H69AR inhibit 33
O=C(NCC1CCN(c2ccc(S(=O)(=O)N3CCOCC3)cc2)CC1)c1cccc(Cl)c1	none
Cc1ccc(C)n1NC(=O)c1ccccc1O	Lung fibro prol 45, H69AR inhibit 29
CCN(CC)c1ccc2c(c1)OC(N)=C(C#N)C2c1cccnc1 (configuration not stated)	none (no result: Lung fibro prol, HUVEC prolif 384, H69AR inhibit)
CCNC(=O)c1c(C)[nH]c(C(=O)OCC)c1C	none
CC1=NN(C(=O)COc2ccccc2C)C(O)(c2ccc(Cl)cc2)C1 (configuration not stated)	none (no result: Lung fibro prol, HUVEC prolif 384, H69AR inhibit)
Cc1[nH]c2ccccc2c1/C=N/Nc1nc(Nc2ccc(F)cc2)nc(N2CCOCC2)n1	HCT116 bCat-KO 5.8, HCT116 PTEN-null 3.6 (no result: Lung fibro prol, HUVEC prolif 384, H69AR inhibit)
Cn1c(-c2c(N)n(CCc3ccccc3)c3nc4ccccc4nc23)nc2ccccc21	H69AR inhibit 36
COC(=O)c1ccc(C(=O)NC(=S)Nc2ccc3nc(SC)sc3c2)cc1	HCT116 bCat-KO 0.9, HCT116 PTEN-null 1.5 (no result: Lung fibro prol, HUVEC prolif 384, H69AR inhibit)
CN(C)CCN(C(=O)c1cc(Cl)sc1Cl)c1nc2ccc(F)cc2s1	none (no result: Lung fibro prol, HUVEC prolif 384, H69AR inhibit)
O=S(=O)(c1ccc2c(c1)C(=NO)c1cc(S(=O)(=O)N3CCCCC3)ccc1-2)N1CCCCC1	Lung fibro prol 1.6, HUVEC prolif 384 1.6, H69AR inhibit 0.4, HCT116 bCat-KO 0.9, HCT116 PTEN-null 1.6
CCN(CC)S(=O)(=O)c1ccc2[nH]cc(C(=O)NCCN3CCCCCC3)c(=O)c2c1	none
CC1=NN(c2ccc(C)cc2C)C(=O)C1C(c1cccc(O)c1)C1C(=O)N(c2ccc(C)cc2C)N=C1C (configuration not stated)	none (no result: Lung fibro prol, HUVEC prolif 384, H69AR inhibit)
OC(CN1CCN(c2cccc(C(F)(F)F)c2)CC1)c1c[nH]c2ccccc12 (configuration not stated)	H69AR inhibit 2.6
CCOc1cc2[nH]c(=S)n(CCC(=O)N3CCc4ccccc4C3)c(=O)c2cc1OCC	H69AR inhibit 28
CCC(C)n1c(NC(=O)c2ccccc2)c(C#N)c2nc3ccccc3nc21 (configuration not stated)	H69AR inhibit 2.9 (no result: HCT116 bCat-KO, HCT116 PTEN-null)
C[C@H](Nc1ncnc2sc3c(c12)CCC3)C(=O)O	none
Nc1ccccc1Nc1ccccc1	H69AR inhibit 11
CC1CCN(S(=O)(=O)c2ccc3c(c2)C(=NO)c2cc(S(=O)(=O)N4CCC(C)CC4)ccc2-3)CC1	Lung fibro prol 2.3, HUVEC prolif 384 2.8, H69AR inhibit 0.9, HCT116 bCat-KO 0.8, HCT116 PTEN-null 1.2
O=C(N/C(=C\c1ccc([N+](=O)[O-])cc1)C(=O)N1CCCCC1)c1ccccc1Br	none (no result: Lung fibro prol, HUVEC prolif 384, H69AR inhibit)
COc1cc(C2C(C#N)=C(N)Oc3cc(N)ccc32)cc(OC)c1OC (configuration not stated)	H69AR inhibit 29
CCc1nnc(NC(=O)CSc2nccn2-c2cccc(C)c2C)s1	H69AR inhibit 18
CCOC(=O)N1CCC(Nc2c(N3CCN(c4cc(Cl)ccc4C)CC3)c(=O)c2=O)CC1	none
O=C(Nc1ccc(N2CCCC2)cc1)C(Cl)c1ccccc1 (configuration not stated)	H69AR inhibit 22
O=C(/C=C\c1ccccc1OC(=O)c1ccccc1F)c1cc2ccccc2o1	HCT116 bCat-KO 3.3, HCT116 PTEN-null 2.0 (no result: Lung fibro prol, HUVEC prolif 384, H69AR inhibit)
CCC(C)NC(=O)c1c(N)n(/N=C/c2cccnc2)c2nc3ccccc3nc12 (configuration not stated)	HUVEC prolif 384 3.4
Cc1ccc(-c2nn(CC(=O)NCc3cc(-c4nn(C)c(=O)c5ccccc45)ccc3C)c(=O)c3ccccc23)cc1	Lung fibro prol 4.9, HUVEC prolif 384 4.1, H69AR inhibit 2.1
O=[N+]([O-])c1ccc(-c2cnc(SC(c3ccccc3)c3ccccc3)[nH]2)cc1	HCT116 bCat-KO 3.9 (no result: Lung fibro prol, HUVEC prolif 384, H69AR inhibit)
CCOC(=O)c1ccc(NC(=O)CN(C)S(=O)(=O)c2ccc(Br)s2)cc1	none (no result: Lung fibro prol, HUVEC prolif 384, H69AR inhibit)
C=CCN(CC=C)c1cnn(-c2nc3ccccc3[nH]2)c(=O)c1Cl	none (no result: Lung fibro prol, HUVEC prolif 384, H69AR inhibit)
NS(=O)(=O)c1ccc(CCNC(=O)CSc2ccccc2)cc1	none (no result: Lung fibro prol, HUVEC prolif 384, H69AR inhibit)
CC1(C)C(c2ccccc2)=[N+]([O-])CN1O	H69AR inhibit 34 (no result: Lung fibro prol)
CCCc1nn(-c2cc(Cl)ccc2OC)c2c1C(=O)CC(C)(C)C2	H69AR inhibit 22
Cc1cccc(N(C)c2cc(C)nc3nc(C)nn23)c1	H69AR inhibit 23
CN1Cc2cc(C(=O)c3ccccc3O)cnc2NC1=O	H69AR inhibit 25
CCOC(=O)/C(=C/c1ccccc1)NC(=O)c1ccco1	none (no result: Lung fibro prol, HUVEC prolif 384, H69AR inhibit)
CCN(CCNC(=O)Nc1ccc(Cl)cc1)c1ccccc1	H69AR inhibit 7.2
CCCCn1c(NC(=O)c2ccccc2)c(C#N)c2nc3ccccc3nc21	none (no result: Lung fibro prol, HUVEC prolif 384, H69AR inhibit)
Cc1ccc(Cn2ccc(NC(=O)CCSc3nc(-c4ccco4)cc(C(F)(F)F)n3)n2)cc1	H69AR inhibit 14
CCOc1c(OC)cccc1C1CC(=O)Nc2cc3c(cc21)OCCO3 (configuration not stated)	H69AR inhibit 15
Cc1cc(C)c(S(=O)(=O)N(C2=NCCS2)S(=O)(=O)c2c(C)cc(C)cc2C)c(C)c1	H69AR inhibit 22
Cc1nc2ccc(Cl)cc2c(-c2ccccc2F)c1CC(=O)O	none (no result: Lung fibro prol, HUVEC prolif 384, H69AR inhibit)
CC(C)=C1C2CCC1C1C(=O)N(NC(=O)COc3ccc(C(C)(C)C)cc3)C(=O)C21 (configuration not stated)	none (no result: Lung fibro prol, HUVEC prolif 384, H69AR inhibit)
Cc1ccc(S(=O)(=O)NCCC(=O)Nc2cccc(Cl)c2)cc1	none (no result: Lung fibro prol, HUVEC prolif 384, H69AR inhibit)
CCOc1cc(S(=O)(=O)N2CCC(Cc3ccccc3)CC2)c(OCC)cc1-n1cnnn1	none
Cc1cnc(NC(=O)c2sc3ccccc3c2Cl)s1	none (no result: Lung fibro prol, HUVEC prolif 384, H69AR inhibit)
CC(C)NC(=O)c1onc(CSc2cccc(F)c2)c1C(=O)O	none (no result: Lung fibro prol, HUVEC prolif 384, H69AR inhibit)
COc1ccc(Cl)cc1NC(=O)C1CCCO1 (configuration not stated)	none
O=c1cc(O)c2c(=O)n(-c3ccccc3)c3ccccc3c2o1	H69AR inhibit 12.4
CSc1ccccc1NC(=O)c1ccccc1N(Cc1ccccc1)S(C)(=O)=O	none
COc1ccc(N(CC(=O)Nc2cccc(N(C)S(C)(=O)=O)c2)S(C)(=O)=O)cc1OC	none
Cn1cccc1/C=N/NC(=O)C12CC3CC(CC(C3)C1)C2	none (no result: Lung fibro prol, HUVEC prolif 384, H69AR inhibit)
CCN(CCNC(=O)C1CCN(S(C)(=O)=O)CC1)c1ccccc1	none
Cc1nc2c(C(=O)NCCC(C)C)c[nH]n2c(=O)c1Cl	none (no result: Lung fibro prol, HUVEC prolif 384, H69AR inhibit)
COc1ccc(CC(=O)Nc2nc3ccc(F)cc3s2)cc1S(=O)(=O)N1CCOCC1	H69AR inhibit 39
O=C1c2sc3nc4c(c(=O)n3c2C(=O)N1c1ccccc1)CCC4	H69AR inhibit 35
COc1ccc(SCc2noc(C(=O)NC(C)C)c2C(=O)O)cc1	none (no result: Lung fibro prol, HUVEC prolif 384, H69AR inhibit)
Cc1cc(C)c(NC(=O)CN2C(=O)NC3(CCCCC3)C2=O)c(Cl)c1	H69AR inhibit 29
Cc1cc2cc(CCNC(=O)c3cccc([N+](=O)[O-])c3)c(=O)[nH]c2cc1C	none (no result: Lung fibro prol, HUVEC prolif 384, H69AR inhibit)
CCOC(=O)c1c(CN2CCN(C)CC2)n(C)c2cc(Br)c(OC)cc12	H69AR inhibit 7.3
CCOc1cc2[nH]c(=S)n(CCCN3CCN(C)CC3)c(=O)c2cc1OCC	none (no result: HCT116 bCat-KO, HCT116 PTEN-null)
O=C(CSc1nc(-c2ccco2)cc(C(F)(F)F)n1)Nc1ccccc1C(F)(F)F	H69AR inhibit 26
